Source: article PMC4144739 (The Journal of Experimental Medicine, 2014)
“Also recorded” adds a separate entry of the source.

Key:
[1] = Solubility in physiological buffers; format: physicochemical
[2] = uric acid administration; ref Scott et al., 2002; cited from earlier work
[3] = test system: inflammasomes in monocytes; conditions: crystals of uric acid; cited from earlier work
Amyloid fibril formation = format: physicochemical; conditions: physiological buffers; ThT staining; Fig. S1
In short: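 Hexapeptide (200 µg in 50 µl) was combined with 100 mM MES pH 7.4 and a 1 M solution at the appropriate pH, then incubated at 37°C. ThT (10 µM solution, pre-addition) was added. Fluorescence was read at 485 nm with excitation at 440 nm. Run in triplicate and repeated twice.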

[4] = test system: type 1 IFN (murine IFN-α4, 5, 12, and 13; consensus primers); assay: Type 1 IFN induced in PBCs of healthy C57BL/6 mice; format: in vivo, mouse (C57BL/6); conditions: compared with peptides that readily form fibrils
[5] = EAE induced by adoptive transfer of Th17 lymphocytes, clinical signs; format: in vivo, mouse (C57BL/6J); conditions: 2 µg daily for 21 d beginning the day after adoptive transfer; groups of 10 mice
In short: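 Donor female C57BL/6J mice were immunised s.c. with MOG35-55 in CFA. On day 10, spleen and draining lymph node cells were restimulated for 3 d with 10 µg/ml MOG35-55 plus 10 ng/ml IL-23. Cells (15 × 10^6 per mouse) were given i.p. to 9-wk-old female recipients. PBS served as control. Mice were scored daily on a 0–5 scale, with atypical EAE scored separately.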

[6] = ref Kurnellas et al., 2013; cited from earlier work

With Ac-VQIVYK-NH2 [Tau 623–628] the “solubility in physiological buffers” value [1] was “limited solubility in physiological buffers”.

For O=c1[nH]c(=O)c2[nH]c(=O)[nH]c2[nH]1 [uric acid], the “therapeutic effect in EAE” value [2] is listed as “therapeutic benefit” and the “endocytosis and inflammasome induction” value [3] is listed as “endocytosed and induce inflammasomes with subsequent secretion of IL-1β by monocytes”.

In the case of SSTNVG [Amylin 28–33], the “amyloid fibril formation in vitro” value (Amyloid fibril formation) was “do not readily form fibrils in physiological buffers; also recorded: did not form detectable amounts of fibrils in vitro”, the “type 1 IFN production (summary)” value [4] was “stimulated significantly less type 1 IFN production” and the “clinical signs of Th17-induced EAE, 2 µg” value [5] was “therapeutic in Th17-induced EAE”. The “therapeutic effect of polar, nonionizable peptides in active EAE” value [6] was “therapeutic”.
